Assay results: ChEMBL document CHEMBL4715780, “Biological evaluation of tetracationic compounds based on two 1,4-diazabicyclo[2.2.2]octane moieties connected by different linkers” (Bioorg Med Chem, 2016)

Key:
[1] = tested on: Proteus vulgaris; test: Antibacterial activity against Proteus vulgaris ATCC 6380 assessed as concentration required to inhibit visible growth by CLSI protocol based serial microdilution method; format: functional
[2] = tested on: Pseudomonas aeruginosa; test: Antibacterial activity against Pseudomonas aeruginosa ATCC 9027 assessed as concentration required to inhibit visible growth by CLSI protocol based serial microdilution method; format: functional
[3] = Selectivity index, ratio of CC50 for HEK293T cells assessed as reduction in cell viability measured after 24 hrs by MTT assay to MIC for Proteus vulgaris ATCC 6380 assessed as bacterial growth inhibition by CLSI protocol based serial microdilution method; format: toxicity; conditions: human, read-out: Selectivity Index
[4] = tested on: Enterococcus faecalis; test: Antibacterial activity against Enterococcus faecalis ATCC 51299 assessed as concentration required to inhibit visible growth by CLSI protocol based serial microdilution method; format: functional
[5] = tested on: Escherichia coli; test: Antibacterial activity against Escherichia coli ATCC 25922 assessed as concentration required to inhibit visible growth by CLSI protocol based serial microdilution method; format: functional
[6] = Cytotoxicity against human MCF7 cells assessed as reduction in cell viability measured after 24 hrs by MTT assay; format: cell-based
Procedure, shortened: (§1)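 HEK293T or MCF-7 cells in IMDM with 10% FBS, seeded at 20,000 per well and grown overnight. Compounds at […] in fresh medium for 24 h at 37 °C, 5% CO₂. MTT then added for 4 h, precipitate dissolved overnight in SDS-HCl, absorbance read at 570 nm. Viability expressed relative to untreated cells, giving CC₅₀. Duplicate wells, at least two independent repeats.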

[7] = tested on: Staphylococcus aureus; test: Antibacterial activity against […] Staphylococcus aureus ATCC 25923 assessed as bacterial growth inhibition by CLSI protocol based serial microdilution method; format: functional
[8] = tested on: Pseudomonas aeruginosa; test: Antibacterial activity against Pseudomonas aeruginosa ATCC 9027 assessed as bacterial growth inhibition by CLSI protocol based serial microdilution method; format: functional
[9] = tested on: Salmonella typhimurium; test: Antibacterial activity against Salmonella enterica ATCC 14028 assessed as bacterial growth inhibition by CLSI protocol based serial microdilution method; format: functional, Salmonella enterica subsp. enterica serovar Typhimurium
[10] = Selectivity index, ratio of CC50 for HEK293T cells assessed as reduction in cell viability measured after 24 hrs by MTT assay to MIC for Salmonella enterica ATCC 14028 assessed as bacterial growth inhibition by CLSI protocol based serial microdilution method; format: toxicity; conditions: human, read-out: Selectivity Index
[11] = tested on: Proteus vulgaris; test: Antibacterial activity against Proteus vulgaris ATCC 6380 assessed as bacterial growth inhibition by CLSI protocol based serial microdilution method; format: functional
[12] = tested on: Citrobacter freundii; test: Antibacterial activity against Citrobacter freundii ATCC 8090 assessed as bacterial growth inhibition by CLSI protocol based serial microdilution method; format: functional
[13] = Selectivity index, ratio of CC50 for HEK293T cells assessed as reduction in cell viability measured after 24 hrs by MTT assay to MIC for Staphylococcus aureus ATCC 25923 assessed as bacterial growth inhibition by CLSI protocol based serial microdilution method; format: toxicity; conditions: human, read-out: Selectivity Index
[14] = Selectivity index, ratio of CC50 for HEK293T cells assessed as reduction in cell viability measured after 24 hrs by MTT assay to MIC for Escherichia coli ATCC 25922 assessed as bacterial growth inhibition by CLSI protocol based serial microdilution method; format: toxicity; conditions: human, read-out: Selectivity Index
[15] = tested on: Salmonella typhimurium; test: Antibacterial activity against Salmonella enterica ATCC 14028 assessed as concentration required to inhibit visible growth by CLSI protocol based serial microdilution method; format: functional, Salmonella enterica subsp. enterica serovar Typhimurium
[16] = tested on: Influenza A virus; test: Antiviral activity against Influenza A virus (A/Puerto Rico/8/34 (H1N1) infected in MDCK cells assessed as decrease in viral titer preincubated for 1 hr followed by viral infection and cultivated for 48 hrs followed by supernatant transferred to chicken erythrocyte for 1 hr followed by measuring ability to cause positive hemagglutination; format: functional, organism-based; conditions: A/Puerto Rico/8/1934(H1N1)
Procedure, shortened: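 MDCK monolayers in MEM were pre-incubated with compound for 1 h at 37 °C, then infected with 10-fold virus dilutions (10⁻¹–10⁻⁶) and held 48 h at 37 °C, 5% CO₂. Supernatant was mixed with an equal volume of 1% chicken erythrocytes, 60 min at room temperature. Titre was taken from the highest dilution giving full agglutination (log₁₀ EID₅₀). Triplicate per concentration.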

[17] = tested on: Staphylococcus aureus; test: Antibacterial activity against […] Staphylococcus aureus ATCC 25923 assessed as concentration required to inhibit visible growth by CLSI protocol based serial microdilution method; format: functional
[18] = Selectivity index, ratio of CC50 for HEK293T cells assessed as reduction in cell viability measured after 24 hrs by MTT assay to MIC for Candida albicans CEMTC 34 assessed as bacterial growth inhibition by CLSI protocol based serial microdilution method; format: toxicity; conditions: human, read-out: Selectivity Index
Procedure, shortened: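 SI = CC₅₀ (HEK293T) / MIC. HEK293T cells were seeded at 20,000/well overnight, then exposed to 10–250 µg/mL in IMDM with 10% FBS for 24 h. MTT was added for 4 h, solubilised with SDS-HCl, and read at 570 nm; duplicates, ≥2 independent runs. MIC came from two-fold dilutions in Sabouraud dextrose broth at ~5 × 10⁵ CFU/mL, 37 °C with shaking, read at 595 nm, in duplicate.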

[19] = tested on: Enterococcus faecalis; test: Antibacterial activity against Enterococcus faecalis ATCC 51299 assessed as bacterial growth inhibition by CLSI protocol based serial microdilution method; format: functional
[20] = Cytotoxicity against MDCK cells assessed as cell death incubated for 48 hrs by MTT assay; format: cell-based, Canis lupus familiaris; conditions: dog
[21] = tested on: Candida albicans; test: Antifungal activity against Candida albicans CEMTC 34 assessed as fungal growth inhibition by CLSI protocol based serial microdilution method; format: functional
Procedure, shortened: (§2)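 Candida albicans grown in Sabouraud dextrose broth with two-fold serial compound dilutions from water stocks; final inoculum about 5 × 10⁵ CFU/mL. Incubated at 37 °C with orbital shaking (580 rpm). MIC is the lowest concentration preventing growth, by absorbance at 595 nm. MFC is the lowest concentration with no visible growth. Duplicates in two separate experiments.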

[22] = Selectivity index, ratio of CC50 for HEK293T cells assessed as reduction in cell viability measured after 24 hrs by MTT assay to MIC for Citrobacter freundii ATCC 8090 assessed as bacterial growth inhibition by CLSI protocol based serial microdilution method; format: toxicity; conditions: human, read-out: Selectivity Index
[23] = tested on: Candida albicans; test: Antifungal activity against Candida albicans CEMTC 34 assessed as concentration required to inhibit visible growth by CLSI protocol based serial microdilution method; format: functional; procedure, shortened: as §2
[24] = tested on: Citrobacter freundii; test: Antibacterial activity against Citrobacter freundii ATCC 8090 assessed as concentration required to inhibit visible growth by CLSI protocol based serial microdilution method; format: functional
[25] = Selectivity index, ratio of CC50 for HEK293T cells assessed as reduction in cell viability measured after 24 hrs by MTT assay to MIC for Pseudomonas aeruginosa ATCC 9027 assessed as bacterial growth inhibition by CLSI protocol based serial microdilution method; format: toxicity; conditions: human, read-out: Selectivity Index
[26] = Selectivity index, ratio of CC50 for MDCK cells to EC50 for Influenza A virus (A/Puerto Rico/8/34 (H1N1)) infected in MDCK cells; format: toxicity, cell-based; conditions: dog, read-out: Ratio CC50/EC50
Procedure, shortened: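 Ratio of CC₅₀ to EC₅₀, both in MDCK cells, with cytotoxicity run in parallel with the antiviral assay. EC₅₀ is the concentration halving virus production (0.3 log₁₀ EID₅₀ titre drop). It was obtained after 1 h compound pre-incubation, infection, 48 h at 37 °C, and hemagglutination read-out with 1% chicken erythrocytes.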

[27] = tested on: Escherichia coli; test: Antibacterial activity against Escherichia coli ATCC 25922 assessed as bacterial growth inhibition by CLSI protocol based serial microdilution method; format: functional
[28] = Selectivity index, ratio of CC50 for HEK293T cells assessed as reduction in cell viability measured after 24 hrs by MTT assay to MIC for Enterococcus faecalis ATCC 51299 assessed as bacterial growth inhibition by CLSI protocol based serial microdilution method; format: toxicity; conditions: human, read-out: Selectivity Index
[29] = Cytotoxicity against HEK293T cells assessed as reduction in cell viability measured after 24 hrs by MTT assay; format: cell-based, HEK-293T; conditions: human; procedure, shortened: as §1

| Compound | MBC [1] | MBC [2] | selectivity ratio at 24 h [3] | MBC [4] | MBC [5] | CC50 at 24 h [6] | MIC [7] | MIC [8] | MIC [9] | selectivity ratio at 24 h [10] | MIC [11] | MIC [12] | selectivity ratio at 24 h [13] | selectivity ratio at 24 h [14] | MBC [15] | EC50 [16] | MBC [17] | selectivity ratio at 24 h [18] | MIC [19] | CC50 at 48 h [20] | also measured |
| --- | --- | --- | --- | --- | --- | --- | --- | --- | --- | --- | --- | --- | --- | --- | --- | --- | --- | --- | --- | --- | --- |
| CCCCCCCCCCCC[N+]12CC[N+](C/C=C/C[N+]34CC[N+](CCCCCCCCCCCC)(CC3)CC4)(CC1)CC2 | > 100 µg/mL | 3.1 µg/mL | < 1 | 1.6 µg/mL | 3.1 µg/mL | 8 µg/mL | 1.2 µg/mL | 1.6 µg/mL | 16 µg/mL | 6 | 100 µg/mL | 1.6 µg/mL | 8 | 3 | 3.1 µg/mL | 2.6 µg/mL | 1.6 µg/mL | < 1 | 1.6 µg/mL | 6.8 µg/mL | MIC [21]: 12.5 µg/mL; selectivity ratio at 24 h [22]: 6; MFC [23]: 12.5 µg/mL; MBC [24]: 3.1 µg/mL; selectivity ratio at 24 h [25]: 6; selectivity ratio [26]: 3; MIC [27]: 3.1 µg/mL; selectivity ratio at 24 h [28]: 6; CC50 at 24 h [29]: 10 µg/mL |
| CCCCCCCCCCCC[N+]12CC[N+](CCCCC[N+]34CC[N+](CCCCCCCCCCCC)(CC3)CC4)(CC1)CC2 | > 100 µg/mL | 6.3 µg/mL | < 1 | 1.6 µg/mL | 3.1 µg/mL | 7 µg/mL | 0.6 µg/mL | 3.1 µg/mL | 1.6 µg/mL | 5 | > 100 µg/mL | 1.6 µg/mL | 13 | 5 | 3.1 µg/mL | 2.4 µg/mL | 1.2 µg/mL | 1 | 1.6 µg/mL | 9.7 µg/mL | MIC [21]: 6.3 µg/mL; selectivity ratio at 24 h [22]: 5; MFC [23]: 12.5 µg/mL; MBC [24]: 3.1 µg/mL; selectivity ratio at 24 h [25]: 2; selectivity ratio [26]: 4; MIC [27]: 1.6 µg/mL; selectivity ratio at 24 h [28]: 5; CC50 at 24 h [29]: 7.5 µg/mL |
